Assay results published in article PMC2937276 (Molecular cancer therapeutics, 2010).

Columns and labels:
GBM culture 2414 = experiment: XTT cell proliferation assay; type: cell-based, Mouse; settings: mouse GBM culture 2414; 36 hours; mean of three experiments ± SD
Method in brief: (§1)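 Primary human or mouse GBM cultures (DMEM, 10% FBS) were seeded at 5000 cells per 96-well well. Cells were cultured with test compound or vehicle for 36 h. Proliferation was read by XTT assay in quadruplicate. IC50 came from nonlinear-regression curve fitting.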

GBM culture 46 = experiment: XTT cell proliferation assay; type: cell-based, Mouse; settings: mouse GBM culture 46; 36 hours; mean of three experiments ± SD
Method in brief: as §1

GBM culture 69 = experiment: XTT cell proliferation assay; type: cell-based, Mouse; settings: mouse GBM culture 69; 36 hours; mean of three experiments ± SD
Method in brief: as §1

GBM culture 42 = experiment: XTT cell proliferation assay; type: cell-based, Mouse; settings: mouse GBM culture 42; 36 hours; mean of three experiments ± SD
Method in brief: as §1

GBM culture 2736 = experiment: XTT cell proliferation assay; type: cell-based, Mouse; settings: mouse GBM culture 2736; 36 hours; mean of three experiments ± SD
Method in brief: as §1

GBM culture GBM-1 = experiment: XTT cell proliferation assay; type: cell-based, Mouse; settings: mouse GBM culture GBM-1; 36 hours; mean of three experiments ± SD
Method in brief: as §1

GBM culture 41 = experiment: XTT cell proliferation assay; type: cell-based, Mouse; settings: mouse GBM culture 41; 36 hours; mean of three experiments ± SD
Method in brief: as §1

GBM culture GBM-2 = experiment: XTT cell proliferation assay; type: cell-based, Mouse; settings: mouse GBM culture GBM-2; 36 hours; mean of three experiments ± SD
Method in brief: as §1

GBM culture 2000 = experiment: XTT cell proliferation assay; type: cell-based, Mouse; settings: mouse GBM culture 2000; 36 hours; mean of three experiments ± SD
Method in brief: as §1

GBM culture 2227 = experiment: XTT cell proliferation assay; type: cell-based, Mouse; settings: mouse GBM culture 2227; 36 hours; mean of three experiments ± SD
Method in brief: as §1

GBM culture 2231 = experiment: XTT cell proliferation assay; type: cell-based, Mouse; settings: mouse GBM culture 2231; 36 hours; mean of three experiments ± SD
Method in brief: as §1

GBM culture 2415 = experiment: XTT cell proliferation assay; type: cell-based, Mouse; settings: mouse GBM culture 2415; 36 hours; mean of three experiments ± SD
Method in brief: as §1

GBM culture 102 = experiment: XTT cell proliferation assay; type: cell-based, Mouse; settings: mouse GBM culture 102; 36 hours; mean of three experiments ± SD
Method in brief: as §1

GBM culture 103 = experiment: XTT cell proliferation assay; type: cell-based, Mouse; settings: mouse GBM culture 103; 36 hours; mean of three experiments ± SD
Method in brief: as §1

GBM culture GBM15 = experiment: XTT cell proliferation assay; type: cell-based, Human; settings: human GBM culture GBM15; 36 hours; mean of three experiments ± SD
Method in brief: as §1

GBM culture GBM43 = experiment: XTT cell proliferation assay; type: cell-based, Human; settings: human GBM culture GBM43; 36 hours; mean of three experiments ± SD
Method in brief: as §1

GBM culture GBM39 = experiment: XTT cell proliferation assay; type: cell-based, Human; settings: human GBM culture GBM39; 36 hours; mean of three experiments ± SD
Method in brief: as §1

GBM culture GBM59 = experiment: XTT cell proliferation assay; type: cell-based, Human; settings: human GBM culture GBM59; 36 hours; mean of three experiments ± SD
Method in brief: as §1

GBM culture GBM6 = experiment: XTT cell proliferation assay; type: cell-based, Human; settings: human GBM culture GBM6; 36 hours; mean of three experiments ± SD
Method in brief: as §1

GBM culture GBM12 = experiment: XTT cell proliferation assay; type: cell-based, Human; settings: human GBM culture GBM12; 36 hours; mean of three experiments ± SD
Method in brief: as §1

GBM culture GBM22 = experiment: XTT cell proliferation assay; type: cell-based, Human; settings: human GBM culture GBM22; 36 hours; mean of three experiments ± SD
Method in brief: as §1

GBM culture GBM8 = experiment: XTT cell proliferation assay; type: cell-based, Human; settings: human GBM culture GBM8; 36 hours; mean of three experiments ± SD
Method in brief: as §1

[1] = in vivo
[2] = in clinical evaluation for various cancers; cited from earlier work

- accumulation in mouse brain ([1]; ip): rapidly declines to undetectable levels
- Brain concentration ([1]; mouse): 2.6 ng/g
Compound: C=CCNC1=C2C[C@@H](C)C[C@H](OC)[C@H](O)[C@@H](C)/C=C(\C)[C@H](OC(N)=O)[C@@H](OC)/C=C\C=C(/C)C(=O)NC(=CC1=O)C2=O [17-AAG, 17-allylamino-17-demethoxygeldanamycin, reference compound]
- IC50 (GBM culture 2414): 205 ± 13.1 nM
- IC50 (GBM culture 46): 91.9 ± 1.4 nM
- IC50 (GBM culture 69): 91 ± 4.3 nM
- IC50 (GBM culture 42): 166 ± 24.9 nM
- IC50 (GBM culture 2736): 381 ± 24.1 nM
- IC50 (GBM culture GBM-1): 208 ± 9.6 nM
- IC50 (GBM culture 41): 100 ± 5 nM
- IC50 (GBM culture GBM-2): 1100 ± 119 nM
- IC50 (GBM culture 2000): 345 ± 75.5 nM
- IC50 (GBM culture 2227): 712 ± 54.4 nM
- IC50 (GBM culture 2231): 737 ± 72 nM
- IC50 (GBM culture 2415): 329 ± 50.1 nM
- IC50 (GBM culture 102): 626.2 ± 6 nM
- IC50 (GBM culture 103): 794 ± 28.7 nM
- IC50 (GBM culture GBM15): 110 ± 13.4 nM
- IC50 (GBM culture GBM43): 86.9 ± 2.3 nM
- IC50 (GBM culture GBM39): 241.7 ± 1.2 nM
- IC50 (GBM culture GBM59): 211 ± 11 nM
- IC50 (GBM culture GBM6): 531.7 ± 5 nM
- IC50 (GBM culture GBM12): 2580 ± 166 nM
- IC50 (GBM culture GBM22): 4670 ± 148 nM
- IC50 (GBM culture GBM8): 8010 ± 543 nM
- toxicity on exposure [2]: dose-limiting hepatotoxicity
